Laboratory results taken from ChEMBL document CHEMBL1124388, “Cardiotonic agents. 1-Methyl-7-(4-pyridyl)-5,6,7,8-tetrahydro-3 (2H)-isoquinolinones and related compounds. Synthesis and activity” (J Med Chem, 1989).
The source made the active and inactive calls. The calls are words filed in the database; no cut-off is given here.

Tests used:
[1] = species on record: Canis familiaris; test: Positive inotropic effects in the propranolol induced heart failure model in the dog.; format: functional, Canis lupus familiaris
How it was run: (§1)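 Pentobarbital-anesthetized (30 mg/kg iv) mongrel dogs, 8–12 kg, either sex. Heart failure induced by propranolol, 4 mg/kg iv bolus then 0.1 mg/kg/min infusion. About 20 min later, compound given cumulatively into the femoral vein, one dose-response curve per animal. LV dp/dt max read by electronic differentiator. ED100 is the dose restoring pre-propranolol LV dp/dt max, taken from log dose-response. Highest dose tested 10 mg/kg. Three experiments unless stated.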

[2] = tested on: Canis familiaris; test: Positive inotropic effects in the propranolol induced heart failure model in the dog; Inactive at 10 mg/kg.; format: functional, organism-based; design: dose 10 mg/kg; settings: Canis lupus familiaris; how it was run: as §1
[3] = species on record: Canis lupus familiaris; test: Relative inhibition of canine PDE1 and PDE 3
[4] = biological target: Phosphodiesterase 1 (Canis familiaris); test: Inhibition of canine Phosphodiesterase 1(PDE 1)
[5] = biological target: Phosphodiesterase 3 (Canis familiaris); test: Inhibition of canine Phosphodiesterase III (PDE 3)

Row | Structure (SMILES) | ED100 [1] [mg/kg] | ED100 [2] | further results
1 | Cc1nc(O)c(N)c2c1CC(c1ccncc1)CC2 (centres undefined) | 0.2 |  | 
2 | Cc1nc(O)c(C#N)c2c1CC(c1ccccc1)CC2 (centres undefined) | 0.1 |  | 
3 | N#Cc1c(O)ncc2c1CCCC2 |  | inactive | 
4 | Cc1nc(O)c(C#N)c2c1CC(c1ccccn1)CC2 (centres undefined) | 0.3 |  | 
5 | COC1CCc2nc(O)c(C#N)c(C)c2C1 (centres undefined) |  | inactive | 
6 | Cc1nc(O)c(C#N)c2c1CC(c1ccncc1)CC2 (centres undefined) | 0.1 |  | 
7 | Cc1nc(O)c(C#N)c2c1C(C)CCC2 (centres undefined) | 3 |  | 
8 | Cc1c(C#N)c(O)nc2c1CC(c1ccncc1)CC2 (centres undefined) |  | inactive | 
9 | Cc1nc(O)c(C#N)c2c1CCCC2 | 3 |  | 
10 | CCCc1c(O)nc(C)c2c1CCC(c1ccncc1)C2 (centres undefined) | 0.3 |  | 
11 | Cc1nc(O)c(C#N)c2c1CCCC2C (centres undefined) | 2 |  | 
12 | Cc1nc(O)c(C#N)c2c1CC(c1ccc(CN(C)C)cc1)CC2 (centres undefined) |  | inactive | 
13 | CCC(=O)c1c(O)nc(C)c2c1CCC(c1ccncc1)C2 (centres undefined) | 4 |  | 
14 | Cc1nc(O)c([N+](=O)[O-])c2c1CC(c1ccncc1)CC2 (centres undefined) | 0.1 |  | 
15 | CCc1nc(O)c(C(C)=O)c2c1CC(c1ccncc1)CC2 (centres undefined) | 0.3 |  | 
16 | Cc1nc(O)c(C)c2c1CC(c1ccncc1)CC2 (centres undefined) | 2 |  | 
17 | Cc1nc(O)c(C#N)c2c1CC(c1cccnc1)CC2 (centres undefined) | 0.1 |  | 
18 | CCCc1nc(O)c(C#N)c2c1CCCC2 |  | inactive | 
19 | CCCC(=O)c1c(O)nc(C)c2c1CCC(c1ccncc1)C2 (centres undefined) |  | inactive | 
20 | Cc1nc(O)c(C#N)c2c1CCC(c1ccncc1)C2 (centres undefined) |  | inactive | 
21 | CCCCOC1CCc2c(C#N)c(O)nc(C)c2C1 (centres undefined) |  | inactive | 

Row | Structure (SMILES) | ED100 [1] [mg/kg] | ED100 [2] | further results
22 | Cc1c(C#N)c(O)nc2c1CC(C)CC2 (centres undefined) |  | inactive | 
23 | COC1CCc2c(C#N)c(O)nc(C)c2C1 (centres undefined) | 1 |  | 
24 | CC(=O)c1c(O)nc(C)c2c1CCC(c1ccncc1)C2 (centres undefined) | 0.1 |  | Ratio [3]: 273; IC50 [4]: 409 µM; IC50 [5]: 1.5 µM
25 | Cc1nc(O)c(C#N)c2c1CC(C(C)(C)C)CC2 (centres undefined) |  | inactive | 
26 | Cc1nc(O)c(C=O)c2c1CC(c1ccncc1)CC2 (centres undefined) |  | inactive | 
27 | Cc1nc(O)c(C#N)c2c1CC(c1ccc(N(C)C)cc1)CC2 (centres undefined) |  | inactive | 
28 | CC(=O)c1c(O)nc2c(c1C)CC(c1ccncc1)CC2 (centres undefined) |  | inactive | 
29 | Cc1nc(O)cc2c1CC(c1ccncc1)CC2 (centres undefined) | 0.3 |  | 
30 | Cc1nc(O)c(C(=O)c2ccccc2)c2c1CC(c1ccncc1)CC2 (centres undefined) |  | inactive | 
31 | Cc1nc(O)c(C#N)c2c1CC(C)CC2 (centres undefined) | 0.3 |  | 
32 | Cc1[nH]c(=O)c(C#N)cc1-c1ccncc1 [MILRINONE] | 0.1 |  | 
33 | Cc1c2c(c(C#N)c(=O)n1C)CCC(C)C2 (centres undefined) |  | inactive | 
34 | Cc1c(C#N)c(O)nc2c1CCCC2 |  | inactive | 
35 | CCC1CCc2c(C#N)c(O)nc(C)c2C1 (centres undefined) | 1 |  | 
36 | Cc1nc(O)c(C#N)c2c1CCC(C)C2 (centres undefined) | 1 |  | 
37 | COc1ccc(C2CCc3c(C#N)c(O)nc(C)c3C2)cc1 (centres undefined) | 0.3 |  | 
38 | CCc1c(O)nc(C)c2c1CCC(c1ccncc1)C2 (centres undefined) | 0.02 |  | 
39 | CCCCc1nc(O)c(C(C)=O)c2c1CC(c1ccncc1)CC2 (centres undefined) |  | inactive | 
40 | COCc1ccc(C2CCc3c(C#N)c(O)nc(C)c3C2)cc1 (centres undefined) |  | inactive | 
41 | Cc1nc(O)c(C(N)=O)c2c1CC(c1ccncc1)CC2 (centres undefined) |  | inactive | 
